Measurements gathered from unrelated publications.
Lines come from different studies, so protocols differ.
Target: Tyrosine-protein kinase Mer (MERTK, Homo sapiens, UniProt Q12866)
One construct used (Q12866 21-999): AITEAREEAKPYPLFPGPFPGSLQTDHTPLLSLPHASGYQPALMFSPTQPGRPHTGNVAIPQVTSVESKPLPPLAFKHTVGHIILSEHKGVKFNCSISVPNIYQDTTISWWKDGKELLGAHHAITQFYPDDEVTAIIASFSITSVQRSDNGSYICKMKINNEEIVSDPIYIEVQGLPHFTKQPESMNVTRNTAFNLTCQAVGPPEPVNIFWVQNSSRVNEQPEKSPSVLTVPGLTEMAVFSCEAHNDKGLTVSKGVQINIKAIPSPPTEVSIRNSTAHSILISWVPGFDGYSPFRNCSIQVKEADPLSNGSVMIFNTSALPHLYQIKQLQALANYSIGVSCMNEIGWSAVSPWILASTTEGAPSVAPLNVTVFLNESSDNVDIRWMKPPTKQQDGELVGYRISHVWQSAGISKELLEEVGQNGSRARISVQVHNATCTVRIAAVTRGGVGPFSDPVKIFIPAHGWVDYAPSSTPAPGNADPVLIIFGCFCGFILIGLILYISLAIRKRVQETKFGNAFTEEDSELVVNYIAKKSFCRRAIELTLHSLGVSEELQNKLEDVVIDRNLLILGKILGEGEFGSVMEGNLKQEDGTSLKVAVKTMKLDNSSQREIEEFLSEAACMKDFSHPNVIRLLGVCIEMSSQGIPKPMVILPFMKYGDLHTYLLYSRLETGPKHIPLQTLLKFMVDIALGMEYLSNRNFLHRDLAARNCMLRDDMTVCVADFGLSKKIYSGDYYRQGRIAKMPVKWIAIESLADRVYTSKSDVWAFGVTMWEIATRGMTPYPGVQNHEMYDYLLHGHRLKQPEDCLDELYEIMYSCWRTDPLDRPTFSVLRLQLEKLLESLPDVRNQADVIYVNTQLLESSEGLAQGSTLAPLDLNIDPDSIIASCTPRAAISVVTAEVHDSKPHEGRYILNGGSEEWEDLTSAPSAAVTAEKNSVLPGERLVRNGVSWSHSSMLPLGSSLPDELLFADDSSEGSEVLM

c1cnn2ncc(-c3ccnc(N4CCC45COC5)n3)c2c1
remaining binding (binding; 1 µM): 87%

FC(F)(F)c1ccc2c(c1)nc(-c1cccnc1)n2C1CC1
remaining binding (cell-free assay; competition with immobilised ligand; 1 µM): 79%

C=CC(=O)N1CCC(C(=O)NCC(=O)N2CCN(c3nc(-c4cnc(N)nc4C(F)F)nc(N4CCOCC4)n3)CC2)CC1
remaining binding (binding; competition with immobilised ligand; 1 µM): 94%

CN(C)c1nccc(-c2cnc3ncccn23)n1
remaining binding (binding; 1 µM): 82%

O=C(c1ccc(Nc2ncc(Cl)c(-c3ccc(Cl)s3)n2)cc1)N1CCC(N2CCCC2)CC1
remaining binding (binding; competition with immobilised ligand; 1 µM): 4.3%

CCc1ccccc1C(=O)Nc1n[nH]c2c(C)c(F)c(C3C(C#N)=C(C)N(C)C(C)=C3C#N)cc12
remaining binding (cell-free assay; competition with immobilised ligand; 1 µM): 80%

CCN1CCN(Cc2ccc(C(=O)Nc3ccc(C)c(Oc4ccc5c(c4)CC(=O)N5)c3)cc2C(F)(F)F)CC1
remaining binding (binding; competition with immobilised ligand; 1 µM): 100%

CN(C)c1nccc(-c2cnn3ncccc23)n1
remaining binding (binding; 1 µM): 87%

O=C(Nc1c[nH]nc1C(=O)NC1CCNCC1)c1cc(F)cc(F)c1
remaining binding (binding; competition with immobilised ligand; 1 µM): 100%

C[C@@]1(Cc2ccc(C#N)cc2)C(=O)N(c2cc(Cl)cc(Cl)c2)c2ncc(C(=O)NC3(c4nc(C5CCC5)no4)CC3)n21
remaining binding (cell-free assay; competition with immobilised ligand; 1 µM): 100%

O=C(NCCCN1CCOCC1)c1ccc(Nc2ncc(Cl)c(-c3ccc(Cl)s3)n2)cc1
remaining binding (binding; competition with immobilised ligand; 1 µM): 5.5%

COc1ncc2cc3ccccc3nc2c1C#N
remaining binding (cell-free assay; competition with immobilised ligand; 5 µM): 100%

O=C(c1ccc(Nc2nccc(-c3cc4ccccc4s3)n2)cc1)N1CCC(N2CCCC2)CC1
remaining binding (binding; competition with immobilised ligand; 1 µM): 42%

C[C@@H](c1ccc(-n2cnc3c(N)ncnc32)cc1)N1CCc2nn(C)c(Cc3ccccc3)c2C1=O
remaining binding (binding; competition with immobilised ligand; 0.1 µM): 100%

C[C@H]1CCN(c2nccc(-c3cnn4ncccc34)n2)C1
remaining binding (binding; 1 µM): 94%

CC(=O)N1CCC(c2ccc(C(=O)NC(=N)N)cc2C(F)(F)F)CC1
remaining binding (cell-free assay; competition with immobilised ligand; 1 µM): 81%

Cc1cnn2ncc(-c3ccnc(N(C)C)n3)c2c1
remaining binding (binding; 1 µM): 100%

CS(=O)(=O)N1CCCC(NC(=O)[C@H](CCC2CCCCC2)NC(=O)c2ccc(CNc3ncnc4c3nnn4-c3ccccc3)cc2)C1 (stereo partly drawn)
remaining binding (cell-free assay; competition with immobilised ligand; 0.1 µM): 91%

N[C@H]1CCN(c2nccc(-c3cnn4ncccc34)n2)C1
remaining binding (binding; 1 µM): 100%

CCC(=O)N[C@H]1CC[C@@H](C(=O)N(C)c2ccc(-c3nc4ccccc4o3)cc2)C1
remaining binding (cell-free assay; competition with immobilised ligand; 1 µM): 100%

CNC(=O)[C@@H]1CC[C@@H](n2c(-c3ccc4cnccc4c3)nc3ccc(C(=O)NCc4cccc(C(N)=O)c4)cc32)C1
remaining binding (binding; competition with immobilised ligand; 1 µM): 100%
